Experimental data from ChEMBL document CHEMBL1133980, “New inhibitors of the thioredoxin-thioredoxin reductase system based on a naphthoquinone spiroketal natural product lead” (Bioorg Med Chem Lett, 2001).

Tests used:
[1] = system: MDA-MB-231; assay: Ability to inhibit the growth of MDA-MB-231 cell line; type: functional, cell-based; conditions: Homo sapiens
Procedure, shortened: (§1)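 MCF-7 (ER+, p53 replete) and MDA-MB-231 (ER−, p53 deficient) human breast cancer cells were seeded at 4000/well and left to attach overnight. They were then exposed to compound (0.1–30 μM) or 0.1% DMSO vehicle for 72 h. Medium was changed to serum-free medium with 0.1% MTT, incubated 3 h in the dark, and cell number read at 540 nm.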

[2] = biological target: T1, Thioredoxin reductase (Homo sapiens, UniProt Q16881+Q9NNW7+Q86VQ6); assay: Inhibition of thioredoxin reductase; type: protein assay
Procedure, shortened: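 Human placental TrxR (final 1.0 μM) in HEPES pH 7.2/EDTA buffer was added to diluted compound. Reaction started with NADPH (final 1 mM) and DTNB (final 10 mM) at 37 °C. A405 for DTNB reduction read every 10 s and initial rates taken. IC50 from five concentrations (0.1–50 μM).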

[3] = system: MCF7; assay: Ability to inhibit the growth of MCF-7 cell line; type: functional, cell-based; conditions: Homo sapiens; procedure, shortened: as §1
[4] = biological target: T1, Thioredoxin reductase; assay: Inhibition of thioredoxin-1/thioredoxin reductase system; type: functional
Procedure, shortened: (§2)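 Insulin reduction by human placental TrxR plus recombinant human Trx-1 (final 1.0 μM TrxR, 0.8 μM Trx-1) in 100 mM HEPES pH 7.2, 5 mM EDTA with 1 mM NADPH and 2.5 mg/mL bovine insulin, 30 min, 37 °C. Stopped with 6 M guanidine-HCl/Tris pH 8.0/10 mM DTNB; A405 read. IC50 from five concentrations (0.1–50 μM).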

[5] = Compound was tested for its ability to inhibit thioredoxin-1/thioredoxin reductase system; parameters: species or system Homo sapiens; procedure, shortened: as §2

| SMILES | IC50 [1] | IC50 [2] | IC50 [3] | IC50 [4] | IC50 [5] |
| --- | --- | --- | --- | --- | --- |
| O=C1C=CC2(Oc3cccc4cccc(c34)O2)c2cccc(OCc3ccc(-c4cccc(C(F)(F)F)c4)o3)c21 | 5.2 µM | > 50 µM | 5.5 µM | 42.4 µM |  |
| O=C1C=CC2(Oc3cccc4cccc(c34)O2)c2cccc(OCc3ccc(-c4ccccc4Cl)o3)c21 | > 10 µM | > 50 µM | > 10 µM | > 50 µM |  |
| O=C1C=CC2(Oc3cccc4cccc(c34)O2)c2cccc(OCc3ccc(Br)cc3)c21 | 9.3 µM | > 50 µM | > 10 µM | > 50 µM |  |
| C=C(C)COc1cccc2c1C(=O)C=CC21Oc2cccc3cccc(c23)O1 | 8.2 µM | > 50 µM | 7.8 µM | 4.8 µM |  |
| O=C1C=CC2(Oc3cccc4cccc(c34)O2)c2cccc(OCc3ccc(-c4ccccc4C(F)(F)F)o3)c21 | 4.9 µM | > 50 µM | 5 µM | > 50 µM |  |
| O=C1C=CC2(Oc3cccc4cccc(c34)O2)c2cccc(OCCc3ccccc3)c21 | 4.6 µM |  | 3.9 µM | > 50 µM |  |
| O=C1C=CC2(Oc3cccc4cccc(c34)O2)c2cccc(OCc3ccc(-c4ccc(Br)cc4)o3)c21 | 7.8 µM | 20.1 µM | 5.7 µM | 10.2 µM |  |
| C/C=C(/C)COc1cccc2c1C(=O)C=CC21Oc2cccc3cccc(c23)O1 | 4.5 µM |  | 1.9 µM | > 50 µM |  |
| COc1cccc2c1C(=O)C=CC21OCCCO1 | 5 µM | > 50 µM | 4.4 µM | 40.2 µM |  |
| O=C1[C@@H]2O[C@@H]2C2(Oc3cccc4cccc(c34)O2)[C@@]23O[C@@]12CCCC3=O | 8.2 µM |  | 4.6 µM | > 50 µM |  |
| O=C1C=CC2(Oc3cccc4cccc(c34)O2)C2=C1CCCC2=O | 6.4 µM |  | 3.8 µM | 2.1 µM |  |
| O=C1C=CC2(Oc3cccc4cccc(c34)O2)c2cccc(OCc3ccc(-c4cccc(Cl)c4)o3)c21 | > 10 µM | > 50 µM | > 10 µM | > 50 µM |  |
| O=C1C=CC2(Oc3cccc4cccc(c34)O2)c2cccc(OCc3ccc(Cl)cc3)c21 | 8 µM | > 50 µM | > 10 µM | > 50 µM |  |
| CCCCCCOc1cccc2c1C(=O)C=CC21Oc2cccc3cccc(c23)O1 | 13.6 µM |  | 13.4 µM | > 50 µM |  |
| CC/C=C/CCOc1cccc2c1C(=O)C=CC21Oc2cccc3cccc(c23)O1 | 9.2 µM |  | > 30 µM | > 50 µM |  |
| O=C1C=CC2(Oc3cccc4cccc(c34)O2)c2cccc(OC/C=C/c3ccccc3)c21 | 7.5 µM |  | 7.9 µM | > 50 µM |  |
| O=C1CCCC2=C1C1(Oc3cccc4cccc(c34)O1)C1OC1C2=O (configuration not stated) | 23 µM |  | 4.6 µM | 12.2 µM |  |
| C/C=C(\C)COc1cccc2c1C(=O)C=CC21Oc2cccc3cccc(c23)O1 | 5.3 µM |  | 4.3 µM | > 50 µM |  |
| C#CCOc1cccc2c1C(=O)C=CC21Oc2cccc3cccc(c23)O1 | 4.7 µM | > 50 µM | 4.3 µM | 13.4 µM |  |
| O=C1C=CC2(Oc3cccc4cccc(c34)O2)c2cccc(OCc3ccncc3)c21 | 7.3 µM | > 50 µM | 8 µM | > 50 µM |  |

Molecules with a lower IC50 [1], results first:

| IC50 [1] | IC50 [2] | IC50 [3] | IC50 [4] | IC50 [5] | SMILES |
| --- | --- | --- | --- | --- | --- |
| 4.3 µM | 8.8 µM | 4.2 µM | 3.4 µM |  | O=C1C=CC2(OCCO2)c2cccc(O)c21 |
| 3.6 µM |  | 2 µM | > 50 µM |  | CC(C)=CCOc1cccc2c1C(=O)C=CC21Oc2cccc3cccc(c23)O1 |
| 3.4 µM |  | 1.3 µM | 44 µM |  | O=C1C=CC2(Oc3cccc4cccc(c34)O2)C23OC12CCCC3=O (configuration not stated) |
| 2.9 µM |  | 1.3 µM | > 50 µM |  | C/C=C/COc1cccc2c1C(=O)C=CC21Oc2cccc3cccc(c23)O1 |
| 2.9 µM |  | 2.8 µM | 13.5 µM |  | O=C1[C@@H]2O[C@@H]2C2(Oc3cccc4cccc(c34)O2)[C@]23O[C@]12CCCC3=O |
| 2.8 µM | > 50 µM | 2 µM | 41.8 µM |  | O=C1C=CC2(Oc3cccc4cccc(c34)O2)c2cccc(OCc3ccccn3)c21 |
| 2.7 µM |  | 2.3 µM | > 50 µM |  | COc1cccc(COc2cccc3c2C(=O)C=CC32Oc3cccc4cccc(c34)O2)c1 |
| 2.7 µM | > 50 µM | 2 µM | 23.2 µM |  | C=CCOc1cccc2c1C(=O)C=CC21Oc2cccc3cccc(c23)O1 |
| 2.5 µM |  | 1.1 µM | > 50 µM |  | O=C1C=CC2(Oc3cccc4cccc(c34)O2)c2cccc(OCc3ccco3)c21 |
| 2.4 µM | 12 µM | 1 µM | 0.35 µM |  | O=C1C=CC2(Oc3cccc4cccc(c34)O2)c2cccc(O)c21 |
| 2.2 µM | > 50 µM | 0.7 µM | > 50 µM |  | COc1ccc(COc2cccc3c2C(=O)C=CC32Oc3cccc4cccc(c34)O2)cc1 |
| 2.1 µM |  | 1.3 µM | 8 µM |  | O=C1C=CC2(Oc3cccc4cccc(c34)O2)C2=C1[C@@H](O)C1C3C=CC(C3)C1[C@H]2O (some centres not stated) |
| 2 µM | 13.5 µM | 1.5 µM | 4.5 µM |  | O=C1C=C[C@H](O)[C@@]23O[C@@]12C1(Oc2cccc4cccc(c24)O1)[C@@H]1O[C@@H]1[C@@H]3O |
| 2 µM | > 50 µM | 2 µM | 23.2 µM |  | O=C1C=CC2(Oc3cccc4cccc(c34)O2)c2cccc(OCc3ccoc3)c21 |
| 2 µM |  | 4.6 µM |  | > 50 µM | CC(C)=CCC/C(C)=C/COc1cccc2c1C(=O)C=CC21Oc2cccc3cccc(c23)O1 |
| 1.4 µM | > 50 µM | 1.5 µM | > 50 µM |  | O=C1C=CC2(Oc3cccc4cccc(c34)O2)c2cccc(OCc3cccnc3)c21 |
